Laboratory results as given in ChEMBL document CHEMBL2385012, “Caesalpins A-H, bioactive cassane-type diterpenes from the seeds of Caesalpinia minax” (J Nat Prod, 2013).

Assays:
Assay type in all cases: functional, cell-based
AGS = experiment: Cytotoxicity against human AGS cells assessed as growth inhibition after 48 hrs by MTT assay
How it was run: (§1)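 Cells grown in DMEM with 10% FBS and seeded at 6 × 10^4 cells/mL. Five concentrations per compound added from DMSO, each tested in triplicate. Incubated 48 h at 37 °C under 5% CO2. MTT (4 mg/mL) added, then 4 h further incubation. Medium removed, formazan dissolved in DMSO, absorbance read at 570 nm. IC50 reported as mean ± SD of triplicate experiments. Doxorubicin served as positive control.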

MCF7 = experiment: Cytotoxicity against human MCF7 cells assessed as growth inhibition after 48 hrs by MTT assay; details: MCF7, 48 h; how it was run: as §1
A549 = experiment: Cytotoxicity against human A549 cells assessed as growth inhibition after 48 hrs by MTT assay; details: A549, 48 h; how it was run: as §1
HepG2 = experiment: Cytotoxicity against human HepG2 cells assessed as growth inhibition after 48 hrs by MTT assay; details: HepG2, 48 h; how it was run: as §1
K562 = experiment: Cytotoxicity against human K562 cells assessed as growth inhibition

| Compound | IC50 (AGS) [µM] | IC50 (MCF7) [µM] | IC50 (A549) [µM] | IC50 (HepG2) [µM] | IC50 (K562) [µM] |
| --- | --- | --- | --- | --- | --- |
| COC(=O)CC1=C(C)C2=C[C@H](OC(C)=O)[C@@]3(O)C(C)(C)CC[C@H](OC(C)=O)[C@]3(C)[C@H]2CC1=O | > 50 | 2.1 | 14.6 | 4.7 |  |
| COC(=O)CC1=C(C)[C@@H]2[C@@H](OC(C)=O)[C@H](OC(C)=O)[C@@]3(O)C(C)(C)CC[C@H](OC(C)=O)[C@]3(C)[C@H]2CC1=O | 48.3 | 7.9 | 25.2 | 18.5 |  |
| COC(CC1=C(C)[C@@H]2[C@@H](OC(C)=O)[C@H](OC(C)=O)[C@@]3(O)C(C)(C)CC[C@H](OC(C)=O)[C@]3(C)[C@H]2CC1=O)OC | 45.8 | 15.6 | 31.8 | 10.6 |  |
| CC(=O)O[C@H]1CCC(C)(C)C2=CC(=O)c3c(cc4occc4c3C)[C@]21C | 6.5 | > 50 | 24.8 | > 50 |  |
| CC(=O)O[C@H]1CCC(C)(C)[C@]2(O)[C@@H](OC(C)=O)[C@H](O)c3c(cc4occc4c3C)[C@@]12C | > 50 | > 50 | > 50 | > 50 |  |
| CO[C@@]12C[C@H]3[C@@H](CC[C@@]4(O)C(C)(C)C[C@H](OC(C)=O)[C@H](OC(C)=O)[C@]34C)[C@@H](C)C1=CC(=O)O2 | > 50 | 46.1 | > 50 | > 50 |  |
| C=C1C2=CC(=O)O[C@]2(OC)C[C@H]2[C@H]1[C@@H](O)C[C@@]1(O)C(C)(C)CC[C@H](OC(C)=O)[C@]21C | > 50 | > 50 | > 50 | 34.7 |  |
| C=C1C2=CC(=O)O[C@]2(OC)C[C@H]2[C@H]1[C@@H](O)[C@H](OC(C)=O)[C@@]1(O)C(C)(C)CC[C@H](OC(C)=O)[C@]21C | > 50 | > 50 | > 50 | 38.9 |  |
| CO[C@@]12C[C@H]3[C@@H](C[C@H](OC(C)=O)[C@@]4(O)C(C)(C)C[C@H](OC(C)=O)[C@H](OC(C)=O)[C@]34C)[C@](C)(O)C1=CC(=O)O2 | 29.1 | > 50 | > 50 | 47.2 |  |
| CC(=O)OC1CC(C)(C)[C@]2(O)C[C@H](O)[C@H]3[C@@H](C)C4=CC(=O)O[C@]4(O)C[C@@H]3[C@@]2(C)[C@H]1OC(C)=O (stereo partly drawn) | > 50 | 36.1 | 31.9 | > 50 |  |
| CC(=O)O[C@@H]1[C@@H]2[C@H](C=C3OC(=O)C=C3[C@@]2(C)O)[C@@]2(C)[C@@H](OC(C)=O)CCC(C)(C)[C@]2(O)[C@H]1OC(C)=O | > 50 | 41.2 | > 50 | > 50 |  |
| CC(=O)O[C@H]1CC(C)(C)[C@]2(O)CC[C@H]3[C@@H](C)C4=CC(=O)OC4=C[C@@H]3[C@@]2(C)[C@H]1OC(C)=O | > 50 | > 50 | > 50 | > 50 |  |
| COc1cccc2c1C(=O)c1c(O)c3c(c(O)c1C2=O)C[C@@](O)(C(=O)CO)C[C@@H]3O[C@H]1C[C@H](N)[C@H](O)[C@H](C)O1 [DOXORUBICIN] | 1.2 | 0.94 | 0.74 | 0.59 |  |
| C#C[C@@]12O[C@]1(C=O)[C@]1(C)CC[C@H]3C(C)(C)CCC[C@]3(C)[C@H]1CC2=O [ESCOBARINE A] |  |  |  |  | 2.52 |
